Measurements: ChEMBL document CHEMBL5058577, “EUbOPEN Chemogenomics Library 2 (Multiplex)” (2022)

Test system: U2OS
Experiment: Multiplex assay against U2OS
Assay type: toxicity, cell-based
Conditions: human
Method in brief: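 Values for tubulin, mitochondrial-mass and membrane-permeability phenotypes are per cents of cells with healthy nuclei. These cells were identified by CellPathfinder machine-learning gating of live cells that had been stained at seeding with Hoechst33342, BioTracker Green Microtubule Cytoskeleton Dye, MitoTracker Red and Annexin V Alexa Fluor 680 and imaged on a CQ1 microscope at 37°C and 5% CO2 after compound addition. The gating first set Hoechst high-intensity objects apart from normal cells, then split normal cells into healthy, pyknosed or fragmented nuclei, and pyknosed cells into mitotic or apoptotic.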

[1] = 12 h, 1 µM, compound concentration 1 uM, replicate 1
[2] = 12 h, 1 µM, compound concentration 1 uM, replicate 2
[3] = 12 h, 10 µM, compound concentration 10 uM, replicate 1
[4] = 12 h, 10 µM, compound concentration 10 uM, replicate 2
[5] = 24 h, 1 µM, compound concentration 1 uM, replicate 1
[6] = 24 h, 1 µM, compound concentration 1 uM, replicate 2
[7] = 24 h, 10 µM, compound concentration 10 uM, replicate 1
[8] = 24 h, 10 µM, compound concentration 10 uM, replicate 2
[9] = 48 h, 1 µM, compound concentration 1 uM, replicate 1
[10] = 48 h, 1 µM, compound concentration 1 uM, replicate 2
[11] = 48 h, 10 µM, compound concentration 10 uM, replicate 1
[12] = 48 h, 10 µM, compound concentration 10 uM, replicate 2

With CN1CCN2c3ccccc3Cc3ccccc3C2C1.Cl (stereo not drawn) [MIANSERIN HYDROCHLORIDE] the “Population Apoptotic (%)” value [1] was 91%, the “Population Fragmented Nuclei (%)” value [1] was 35% and the “Population Healthy Nuclei (%)” value [1] was 56%. For the same compound, the “Population Hoechst High Intensity Objects (%)” value [1] was 3%, the “Population Membrane Permeable-Phenotype (%)” value [1] was 7% and the “Population Mitochondria Different-Phenotype (%)” value [1] was 4%. For the same compound, the “Population Mitotic Cells (%)” value [1] was 8%, the “Population Normal (%)” value [1] was 96% and the “Population Pyknosed Nuclei (%)” value [1] was 7%. The “Population Tubulin-Different-Phenotype (%)” value [1] was 5%, the “Total Cell Count” value [1] was 162 and the “Population Apoptotic (%)” value [2] was 83%. For the same compound, the “Population Fragmented Nuclei (%)” value [2] was 16%, the “Population Healthy Nuclei (%)” value [2] was 77% and the “Population Hoechst High Intensity Objects (%)” value [2] was 1%. The “Population Membrane Permeable-Phenotype (%)” value [2] was 3%, the “Population Mitochondria Different-Phenotype (%)” value [2] was 3% and the “Population Mitotic Cells (%)” value [2] was 16%. The “Population Normal (%)” value [2] was 98%, the “Population Pyknosed Nuclei (%)” value [2] was 5% and the “Population Tubulin-Different-Phenotype (%)” value [2] was 2%. The “Total Cell Count” value [2] was 109, the “Population Apoptotic (%)” value [3] was 78% and the “Population Fragmented Nuclei (%)” value [3] was 23%. For the same compound, the “Population Healthy Nuclei (%)” value [3] was 68%, the “Population Hoechst High Intensity Objects (%)” value [3] was 2% and the “Population Membrane Permeable-Phenotype (%)” value [3] was 7%. The “Population Mitochondria Different-Phenotype (%)” value [3] was 3%, the “Population Mitotic Cells (%)” value [3] was 21% and the “Population Normal (%)” value [3] was 97%. For the same compound, the “Population Pyknosed Nuclei (%)” value [3] was 8%, the “Population Tubulin-Different-Phenotype (%)” value [3] was 4% and the “Total Cell Count” value [3] was 277. The “Population Apoptotic (%)” value [4] was 86%, the “Population Fragmented Nuclei (%)” value [4] was 12% and the “Population Healthy Nuclei (%)” value [4] was 77%. The “Population Hoechst High Intensity Objects (%)” value [4] was 1%, the “Population Membrane Permeable-Phenotype (%)” value [4] was 1% and the “Population Mitochondria Different-Phenotype (%)” value [4] was 2%. For the same compound, the “Population Mitotic Cells (%)” value [4] was 13%, the “Population Normal (%)” value [4] was 98% and the “Population Pyknosed Nuclei (%)” value [4] was 10%. For the same compound, the “Population Tubulin-Different-Phenotype (%)” value [4] was 0%, the “Total Cell Count” value [4] was 152 and the “Population Apoptotic (%)” value [5] was 88%. The “Population Fragmented Nuclei (%)” value [5] was 34%, the “Population Healthy Nuclei (%)” value [5] was 56% and the “Population Hoechst High Intensity Objects (%)” value [5] was 1%. For the same compound, the “Population Membrane Permeable-Phenotype (%)” value [5] was 6%, the “Population Mitochondria Different-Phenotype (%)” value [5] was 1% and the “Population Mitotic Cells (%)” value [5] was 11%. The “Population Normal (%)” value [5] was 98%, the “Population Pyknosed Nuclei (%)” value [5] was 8% and the “Population Tubulin-Different-Phenotype (%)” value [5] was 4%. For the same compound, the “Total Cell Count” value [5] was 197, the “Population Apoptotic (%)” value [6] was 75% and the “Population Fragmented Nuclei (%)” value [6] was 23%. The “Population Healthy Nuclei (%)” value [6] was 70%, the “Population Hoechst High Intensity Objects (%)” value [6] was 2% and the “Population Membrane Permeable-Phenotype (%)” value [6] was 4%. The “Population Mitochondria Different-Phenotype (%)” value [6] was 3%, the “Population Mitotic Cells (%)” value [6] was 25% and the “Population Normal (%)” value [6] was 97%. The “Population Pyknosed Nuclei (%)” value [6] was 5%, the “Population Tubulin-Different-Phenotype (%)” value [6] was 3% and the “Total Cell Count” value [6] was 142. For the same compound, the “Population Apoptotic (%)” value [7] was 69%, the “Population Fragmented Nuclei (%)” value [7] was 21% and the “Population Healthy Nuclei (%)” value [7] was 68%. The “Population Hoechst High Intensity Objects (%)” value [7] was 1%, the “Population Membrane Permeable-Phenotype (%)” value [7] was 9% and the “Population Mitochondria Different-Phenotype (%)” value [7] was 2%. For the same compound, the “Population Mitotic Cells (%)” value [7] was 30%, the “Population Normal (%)” value [7] was 98% and the “Population Pyknosed Nuclei (%)” value [7] was 10%. The “Population Tubulin-Different-Phenotype (%)” value [7] was 2%, the “Total Cell Count” value [7] was 319 and the “Population Apoptotic (%)” value [8] was 93%. The “Population Fragmented Nuclei (%)” value [8] was 13%, the “Population Healthy Nuclei (%)” value [8] was 77% and the “Population Hoechst High Intensity Objects (%)” value [8] was 2%. For the same compound, the “Population Membrane Permeable-Phenotype (%)” value [8] was 7%, the “Population Mitochondria Different-Phenotype (%)” value [8] was 3% and the “Population Mitotic Cells (%)” value [8] was 6%. The “Population Normal (%)” value [8] was 97%, the “Population Pyknosed Nuclei (%)” value [8] was 8% and the “Total Cell Count” value [8] was 183. For the same compound, the “Population Apoptotic (%)” value [9] was 78%, the “Population Fragmented Nuclei (%)” value [9] was 28% and the “Population Healthy Nuclei (%)” value [9] was 65%. The “Population Hoechst High Intensity Objects (%)” value [9] was 2%, the “Population Membrane Permeable-Phenotype (%)” value [9] was 5% and the “Population Mitochondria Different-Phenotype (%)” value [9] was 2%. The “Population Mitotic Cells (%)” value [9] was 21%, the “Population Normal (%)” value [9] was 97% and the “Population Pyknosed Nuclei (%)” value [9] was 5%. For the same compound, the “Population Tubulin-Different-Phenotype (%)” value [9] was 4%, the “Total Cell Count” value [9] was 269 and the “Population Fragmented Nuclei (%)” value [10] was 19%. For the same compound, the “Population Healthy Nuclei (%)” value [10] was 71%, the “Population Hoechst High Intensity Objects (%)” value [10] was 1% and the “Population Membrane Permeable-Phenotype (%)” value [10] was 4%. For the same compound, the “Population Mitochondria Different-Phenotype (%)” value [10] was 3%, the “Population Normal (%)” value [10] was 98% and the “Population Pyknosed Nuclei (%)” value [10] was 9%. The “Population Tubulin-Different-Phenotype (%)” value [10] was 2%, the “Total Cell Count” value [10] was 206 and the “Population Apoptotic (%)” value [11] was 91%. The “Population Fragmented Nuclei (%)” value [11] was 18%, the “Population Healthy Nuclei (%)” value [11] was 71% and the “Population Hoechst High Intensity Objects (%)” value [11] was 4%. The “Population Membrane Permeable-Phenotype (%)” value [11] was 4%, the “Population Mitochondria Different-Phenotype (%)” value [11] was 2% and the “Population Mitotic Cells (%)” value [11] was 8%. The “Population Normal (%)” value [11] was 95%, the “Population Pyknosed Nuclei (%)” value [11] was 9% and the “Population Tubulin-Different-Phenotype (%)” value [11] was 1%. The “Total Cell Count” value [11] was 397, the “Population Apoptotic (%)” value [12] was 87% and the “Population Fragmented Nuclei (%)” value [12] was 15%. For the same compound, the “Population Healthy Nuclei (%)” value [12] was 73%, the “Population Hoechst High Intensity Objects (%)” value [12] was 2% and the “Population Mitochondria Different-Phenotype (%)” value [12] was 3%. The “Population Mitotic Cells (%)” value [12] was 12%, the “Population Normal (%)” value [12] was 97% and the “Population Pyknosed Nuclei (%)” value [12] was 11%. For the same compound, the “Population Tubulin-Different-Phenotype (%)” value [12] was 2% and the “Total Cell Count” value [12] was 285.
